Test results as given in paper PMC5318329 (Drugs in R&D, 2016).

Experiments:
[1] = assay type: in vivo, human
How it was run: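 Non-head-injury trauma patients randomised within 24–26 h of injury; daily IV infusion over 4 h or 24 h for 3 days. Plasma sampled pre-dose and serially after the first and third doses. Protein precipitation, then HPLC–MS/MS (LLOQ 0.1 ng/mL, ULOQ 100 ng/mL); NQ set missing, outliers excluded. NONMEM mixed-effects three-compartment model with first-order elimination; BMI power covariate centred at 27.4 kg/m2.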

[2] = assay type: in vivo, human; settings: intravenous infusion up to 10 mg, 3 consecutive days
[3] = tested on: C-reactive protein (CRP); settings: later time points (e.g. 72 h post dose), all dilmapimod dose levels; cited from earlier work
[4] = tested on: IL-6; settings: cited from earlier work
[5] = final three-compartment population PK model, IV infusion
[6] = power model, covariate centred to population mean 27.4 kg/m^2

Cc1cc(F)ccc1-c1nc(NC(CO)CO)nc2c1ccc(=O)n2-c1c(F)cccc1F [Dilmapimod]
Dose proportionality of plasma concentration ([1]; IV infusion 3, 7.5 mg over 4 h, 7.5, 10 mg over 24 h): increased approximately proportionally to the increase in dose | Terminal half-life ([1]; calculated based on typical value of CL, Vc, V2, V3, Q1 and Q2): 16 h | Q1 (inter-compartmental clearance), typical value [1, 5]: 28.2 L/h | Q2 (inter-compartmental clearance), typical value [1, 5]: 5.7 L/h | V2 (volume of distribution of peripheral compartment), typical value [1, 5]: 35.9 L | V3 (volume of distribution of peripheral compartment), typical value [1, 5]: 115.6 L | Vc (volume of distribution of the central compartment), typical value [1, 5]: 8.1 L | Clearance lower than in typical patient ([1]; patients with BMI of 23 kg/m^2 (mean - SD) vs typical patient (27.4 kg/m^2)): about 21% | Clearance higher than in typical patient ([1]; patients with BMI of 32 kg/m^2 (mean + SD) vs typical patient (27.4 kg/m^2)): ~23% | BMI covariate on CL (power model exponent) [1, 6]: 1.36 | BMI covariate on Q2 (power model exponent) [1, 6]: 2.42 | Vss (steady-state volume of distribution) = Vc + V2 + V3 ([1]; sum of Vc, V2 and V3 of the final population PK model): 160 L | Tolerability [2]: generally well tolerated | CRP levels relative to placebo (exploratory analyses) [3]: trend of lower levels of CRP | IL-6 levels relative to placebo (exploratory analyses) ([4]; 24 h post dose, all dilmapimod dose levels): trend of lower levels of IL-6 | Ratios of IL-6 relative to placebo ([4]; continuous infusion of 10 mg/24 h, up to 72 h post dose): below 1 | Overall effect of dilmapimod on IL-6 levels in PK/PD modelling ([4]; similar PK/PD modelling approach on IL-6 data): not revealed
